Data reported in ChEMBL document CHEMBL1126763, “Nonpeptide angiotensin II receptor antagonists. Synthesis and biological activity of potential prodrugs of benzimidazole-7-carboxylic acids” (J Med Chem, 1993).

Key:
[1] = molecular target: T1, Angiotensin II receptor (Rattus norvegicus) (UniProt P29089+P25095+P35351); test: Inhibitory activity on AII (100 ng/kg iv)-induced pressor response after administration at 0.1 mg/kg po in conscious male Sprague-Dawley rats at 5 h.; format: functional, organism-based; design: dose 0.1 mg/kg
Method in brief: (§1)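 Conscious male Sprague-Dawley rats received test compounds orally at 0.1 mg/kg. AII (100 ng/kg iv) was given as a pressor challenge at each time point after dosing, and percent inhibition of the pressor response was recorded. Experiments were run in duplicate (n = 2); parent drug and one ester used n = 3. Inhibition may vary by less than 30%.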

[2] = molecular target: T1, Angiotensin II receptor (Rattus norvegicus); test: Inhibitory activity on AII (100 ng/kg iv)-induced pressor response after administration at 0.1 mg/kg po in conscious male Sprague-Dawley rats at 2 h.; format: functional, organism-based; design: dose 0.1 mg/kg; method in brief: as §1
[3] = molecular target: T1, Angiotensin II receptor (Rattus norvegicus); test: Inhibitory effect on AII (100 ng/kg iv)-induced pressor response after administration at 0.1 mg/kg po in conscious male Sprague-Dawley rats at 0.5 h.; format: functional, organism-based; design: dose 0.1 mg/kg; method in brief: as §1
[4] = molecular target: T1, Angiotensin II receptor (Rattus norvegicus); test: Inhibitory activity on AII (100 ng/kg iv)-induced pressor response after administration at 0.1 mg/kg po in conscious male Sprague-Dawley rats at 7 h.; format: functional, organism-based; design: dose 0.1 mg/kg; method in brief: as §1
[5] = molecular target: T1, Angiotensin II receptor (Rattus norvegicus); test: Inhibitory activity on AII (100 ng/kg iv)-induced pressor response after administration at 0.1 mg/kg po in conscious male Sprague-Dawley rats at 3 h.; format: functional, organism-based; design: dose 0.1 mg/kg; method in brief: as §1
[6] = molecular target: T1, Angiotensin II receptor (Rattus norvegicus); test: Inhibitory activity on AII (100 ng/kg iv)-induced pressor response at 0.1 mg/kg po in conscious male Sprague-Dawley rats at 1 h.; format: functional, organism-based; design: dose 0.1 mg/kg; method in brief: as §1
[7] = molecular target: T1, Angiotensin II receptor (Rattus norvegicus); test: Inhibitory activity on AII (100 ng/kg iv)-induced pressor response after administration at 0.1 mg/kg po in conscious male Sprague-Dawley rats at 24 h.; format: functional, organism-based; design: dose 0.1 mg/kg; method in brief: as §1
Rattus norvegicus [8] = test: Inhibitory activity on AII (100 ng/kg iv) -induced pressor response after administration at 0.1 mg/kg po in Dawley rats at 0.5 h; format: functional; method in brief: as §1
Rattus norvegicus [9] = test: Inhibitory activity on AII (100 ng/kg iv) -induced pressor response after administration at 0.1 mg/kg po in Dawley rats at 1 h; format: functional; method in brief: as §1

| SMILES | inhibition [1] [%] | inhibition [2] [%] | inhibition [3] [%] | inhibition [4] [%] | inhibition [5] [%] | inhibition [6] [%] | inhibition [7] [%] | inhibition in vivo at 0.1 mg/kg (Rattus norvegicus [8]) [%] | inhibition in vivo at 0.1 mg/kg (Rattus norvegicus [9]) [%] |
| --- | --- | --- | --- | --- | --- | --- | --- | --- | --- |
| CCOc1nc2cccc(C(=O)OCOC(=O)CC)c2n1Cc1ccc(-c2ccccc2-c2nn[nH]n2)cc1 | 38 | 60 | 76 | 31 | 60 | 76 | -4 |  |  |
| CCOc1nc2cccc(C(=O)OC(C)OC(=O)OC(CC)CC)c2n1Cc1ccc(-c2ccccc2-c2nn[nH]n2)cc1 (stereo unspecified) | 63 | 86 | 16 | 53 | 84 | 72 | 13 |  |  |
| CCOc1nc2cccc(C(=O)OCOC(=O)OC3CCCC3)c2n1Cc1ccc(-c2ccccc2-c2nn[nH]n2)cc1 | 77 | 55 | 5 | 64 | 68 | 14 | 14 |  |  |
| CCCCc1nc2cccc(C(=O)OCc3oc(=O)oc3C)c2n1Cc1ccc(-c2ccccc2-c2nn[nH]n2)cc1 | 75 | 81 | 32 | 77 | 88 | 63 | 55 |  |  |
| CCCCc1nc2cccc(C(=O)OC)c2n1Cc1ccc(-c2ccccc2-c2nn[nH]n2)cc1 | 38 | 50 |  | 27 | 47 |  | 11 | 11 | 52 |
| CCCCc1nc(Cl)c(CO)n1Cc1ccc(-c2ccccc2-c2nnn[nH]2)cc1 | 35 | 12 | 5 | 34 | 21 | 1 | 17 |  |  |
| CCOc1nc2cccc(C(=O)OCOC(=O)c3ccccc3)c2n1Cc1ccc(-c2ccccc2-c2nn[nH]n2)cc1 | 67 | 23 | -4 | 76 | 56 | -2 | 6 |  |  |
| CCCC(=O)OCOC(=O)c1cccc2nc(OCC)n(Cc3ccc(-c4ccccc4-c4nn[nH]n4)cc3)c12 | 54 | 78 | 100 | 48 | 67 | 84 | 6 |  |  |
| CCCCc1nc2cccc(C(=O)OCCN3CCOCC3)c2n1Cc1ccc(-c2ccccc2-c2nn[nH]n2)cc1 | 96 | 96 |  | 96 | 96 |  | 66 | 67 | 94 |
| CCCCc1nc2cccc(C(=O)OCCN(C)C)c2n1Cc1ccc(-c2ccccc2-c2nn[nH]n2)cc1 | 26 | 27 |  | 14 | 32 |  | 9 | 0 | 19 |
| CCOc1nc2cccc(C(=O)OCOC(=O)C(C)C)c2n1Cc1ccc(-c2ccccc2-c2nn[nH]n2)cc1 | 44 | 56 | 80 | 20 | 52 | 40 | 6 |  |  |
| CCCCc1nc2cccc(C(=O)OCC)c2n1Cc1ccc(-c2ccccc2-c2nn[nH]n2)cc1 | 68 | 46 |  | 63 |  |  | 47 | 7 | 25 |
| CCOc1nc2cccc(C(=O)OC(C)OC(=O)OC3CCCCC3)c2n1Cc1ccc(-c2ccccc2-c2nn[nH]n2)cc1 (stereo unspecified) | 82 | 80 | 38 | 75 | 87 | 76 | 36 |  |  |
| CCCCc1nc2cccc(C(=O)OC(C)OC(=O)OC3CCCCC3)c2n1Cc1ccc(-c2ccccc2-c2nn[nH]n2)cc1 (stereo unspecified) | 78 | 84 | 58 | 79 | 81 | 85 | 47 |  |  |
| CCOc1nc2cccc(C(=O)OCOC(=O)C3CCCCC3)c2n1Cc1ccc(-c2ccccc2-c2nn[nH]n2)cc1 | 89 | 76 | 0 | 80 | 85 | 5 | 14 |  |  |
| CCOC(=O)OC(C)OC(=O)c1cccc2nc(OCC)n(Cc3ccc(-c4ccccc4-c4nn[nH]n4)cc3)c12 (stereo unspecified) | 81 | 95 | 74 | 71 | 89 | 87 | 7 |  |  |

| SMILES | inhibition [1] [%] | inhibition [2] [%] | inhibition [3] [%] | inhibition [4] [%] | inhibition [5] [%] | inhibition [6] [%] | inhibition [7] [%] | inhibition in vivo at 0.1 mg/kg (Rattus norvegicus [8]) [%] | inhibition in vivo at 0.1 mg/kg (Rattus norvegicus [9]) [%] |
| --- | --- | --- | --- | --- | --- | --- | --- | --- | --- |
| CCCCc1nc2cccc(C(=O)OCCO)c2n1Cc1ccc(-c2ccccc2-c2nn[nH]n2)cc1 | 21 | 10 |  | 25 | 11 |  | 20 | 7 | 7 |
| CCOc1nc2cccc(C(=O)OCc3oc(=O)oc3C)c2n1Cc1ccc(-c2ccccc2-c2nn[nH]n2)cc1 | 70 | 87 | 49 | 44 | 85 | 83 | 6 |  |  |
| CCOc1nc2cccc(C(=O)OCOC(=O)/C=C/c3ccccc3)c2n1Cc1ccc(-c2ccccc2-c2nn[nH]n2)cc1 | 61 | 80 | -3 | 64 | 80 | 36 | 3 |  |  |
| CCOc1nc2cccc(C(=O)O)c2n1Cc1ccc(-c2ccccc2-c2nnn[nH]2)cc1 | 85 | 51 | 7 |  | 67 | 24 | 43 |  |  |
| CCOc1nc2cccc(C(=O)OCOC(=O)OCC3CC3)c2n1Cc1ccc(-c2ccccc2-c2nn[nH]n2)cc1 | 44 | 57 | 10 | 30 | 58 | 49 | 22 |  |  |
| CCOc1nc2cccc(C(=O)OC(C)OC(=O)OC3CCC3)c2n1Cc1ccc(-c2ccccc2-c2nn[nH]n2)cc1 (stereo unspecified) | 79 | 86 | 35 | 60 | 83 | 77 | 25 |  |  |
| CCOc1nc2cccc(C(=O)OC(C)OC(=O)OC(C)C)c2n1Cc1ccc(-c2ccccc2-c2nn[nH]n2)cc1 (stereo unspecified) | 80 | 84 | 70 | 67 | 79 | 91 | 12 |  |  |
| CCCCc1nc2cccc(C(=O)OC(C)OC(=O)OCC)c2n1Cc1ccc(-c2ccccc2-c2nn[nH]n2)cc1 (stereo unspecified) | 81 | 84 | 64 | 75 | 89 | 89 | 61 |  |  |
| CCCCc1nc2cccc(C(=O)O)c2n1Cc1ccc(-c2ccccc2-c2nn[nH]n2)cc1 |  | 45 |  |  |  |  | 42 | 8 | 33 |
| CCOc1nc2cccc(C(=O)OCOC(=O)OC(C)C)c2n1Cc1ccc(-c2ccccc2-c2nn[nH]n2)cc1 | 68 | 79 | 23 | 57 | 72 | 55 | 28 |  |  |
| CCOc1nc2cccc(C(=O)OCOC(C)=O)c2n1Cc1ccc(-c2ccccc2-c2nn[nH]n2)cc1 | 72 | 79 | 66 | 59 | 78 | 84 | 23 |  |  |
| CCOc1nc2cccc(C(=O)OC(C)OC(C)=O)c2n1Cc1ccc(-c2ccccc2-c2nn[nH]n2)cc1 (stereo unspecified) | 84 | 92 | 86 | 75 | 86 | 90 | 28 |  |  |
| CCOc1nc2cccc(C(=O)OCOC(=O)C3CCCC3)c2n1Cc1ccc(-c2ccccc2-c2nn[nH]n2)cc1 | 62 | 61 | 7 | 54 | 65 | 31 | 9 |  |  |
| CCCCc1nc2cccc(C(=O)OCc3ccncc3)c2n1Cc1ccc(-c2ccccc2-c2nn[nH]n2)cc1 | 18 | 18 | 4 | 8 | 16 | 16 |  |  |  |
| CCOc1nc2cccc(C(=O)OCOC(=O)OC3CCCCC3)c2n1Cc1ccc(-c2ccccc2-c2nn[nH]n2)cc1 | 53 | 4 | 1 | 54 | 15 | -3 | 11 |  |  |
